Test results as given in paper PMC5109833 (Journal of medicinal chemistry, 2015).
Read-outs that look alike come from different tables or passages of the source. Peptide text beside a SMILES is read from it.

Columns and labels:
[1] = test system: pSTAT6 (Tyr641) in Beas-2B cells; conditions: IL-4 and IL-13 stimulated; cited from earlier work
[2] = test system: CCL26 (eotaxin-3) mRNA in Beas-2B cells; test: Inhibition of IL-13 stimulated CCL26; type: cell-based, human; conditions: IL-13, 100 nM
Summary of the method: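 Beas-2B cells plated at 4 × 10^5 cells/well and held overnight in complete medium, then serum-starved 2 h. Pretreated with test compound 2 h, then stimulated with IL-13 overnight in serum-free medium. RNA extracted with Trizol and reverse transcribed. CCL26 quantified relative to β-actin by TaqMan real-time PCR.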

[3] = test system: pSTAT6 in CD4+ T lymphocytes; type: cell-based; conditions: primary mouse CD4+ T lymphocytes, Figure S2
Summary of the method: (§1)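 CD4+ T cells magnetically sorted from C57BL/6J mice. Activated on plate-bound anti-CD3 and/or anti-CD28 with IL-2 or IL-4 for 15 min. Lysed in kinase lysis buffer with protease inhibitors, 10 mM NaF and 1 mM Na3VO4. Protein equalised by Bradford, then immunoblotted for phospho-STAT5 Tyr694/STAT5 or phospho-STAT6 Tyr641/STAT6.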

Beas-2B cells = test: Beas-2B cell viability/proliferation, MTS assay, 72 h; type: cell-based, human; conditions: 72 h exposure
Summary of the method: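 Beas-2B cells seeded at 2000 cells/well. Test compound made as 10 mM DMSO stock, serially diluted in DMSO, and equal amounts of each dilution added. Incubation at 37 °C for 72 h. Medium then replaced with 1:5 MTS/PBS for a further 1 h. Viable cells estimated from optical density at 490 nm.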

pAkt in MDA-MB-468 cells = test: Inhibition of EGF-stimulated pAkt in MDA-MB-468 cells; type: cell-based, human; conditions: serum starved MDA-MB-468, EGF
[4] = test system: pSTAT5 in CD4+ T lymphocytes; type: cell-based; conditions: primary mouse CD4+ T lymphocytes
Summary of the method: as §1

[5] = test system: pSTAT6 (Tyr641) in Beas-2B cells; test: Inhibition of STAT6 Tyr641 phosphorylation in intact Beas-2B cells; type: cell-based, human; conditions: for pSTAT6 inhibition potency (in words): IL-4, Figure 4B
Summary of the method: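 Beas-2B cells seeded at 3.0 × 10^5 cells/well the day before. Prodrug added from DMSO stocks (5–10 μM stock) for 2 h, then IL-4 2 ng/mL for 1 h. Cells washed in cold PBS, lysed with PMSF, and protein measured by Lowry. 15–30 µg run on 10% SDS-PAGE and probed for pSTAT6 Tyr641 with ECL detection, then stripped and reprobed for total STAT6. Bands quantified densitometrically.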

STAT6 (SH2 domain) = target: T1, STAT6 (SH2 domain) (Homo sapiens, UniProt P42226); test: Fluorescence polarization assay of affinity for STAT6; type: binding
T1 sequence (P42226 517-632 limits assumed): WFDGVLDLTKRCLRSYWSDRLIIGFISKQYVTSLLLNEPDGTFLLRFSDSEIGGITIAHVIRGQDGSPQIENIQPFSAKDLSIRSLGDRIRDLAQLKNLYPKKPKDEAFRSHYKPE

In the case of `CC(C)(C)C(=O)OCOP(=O)(OCOC(=O)C(C)(C)C)C(F)(F)c1ccc(/C=C/C(=O)N[C@H](C(=O)N2CCC[C@H]2C(=O)N(c2ccccc2)c2ccc(I)cc2)C(C)(C)C)cc1` [compound 17], the “concentration giving significant inhibition of pSTAT6” value [1] is given as no less than 1 µM, the “inhibition of CCL26 mRNA expression at 100 nM” value [2] is given as greater than 50% and the “inhibition of IL-4 stimulated pSTAT6” value [3] is given as “relatively weak”.
For `CC(C)(C)C(=O)OCOP(=O)(OCOC(=O)C(C)(C)C)C(F)(F)c1ccc(/C=C/C(=O)N[C@H](C(=O)N2CCC[C@H]2C(=O)Nc2ccccc2)C(C)(C)C)cc1` [compound 30], the “cell viability (in words)” value (Beas-2B cells) was “the fraction of viable cells paralleled pSTAT6 inhibition”, the “lowest concentration with potent inhibition of pAkt” value (pAkt in MDA-MB-468 cells) was 100 nM and the “inhibition of IL-2 mediated STAT5 phosphorylation” value [4] was “not an inhibitor of pSTAT5”. The “loss of pSTAT6 inhibition potency relative to 29” value ([5]; IL-4) was “approximately 25 fold”.
With `CC(C)(C)C(=O)OCOP(=O)(OCOC(=O)C(C)(C)C)C(F)(F)c1ccc(/C=C/C(=O)N[C@H](C(=O)N2CCC[C@H]2C(=O)N(c2ccccc2)c2ccccc2)C(C)(C)C)cc1` [compound 28] the “effect on cell viability at concentrations ≤1 µM” value (Beas-2B cells) was “did not affect viability”, the “inhibition of IL-2 mediated STAT5 phosphorylation” value [4] was “robust inhibition” and the “concentration giving complete inhibition of pSTAT6” value ([5]; prodrug 2 h, IL-4 1 h) was 500 nM. The “concentration giving significant inhibition of pSTAT6” value ([5]; prodrug 2 h, IL-4 1 h) was 100 nM.
Compound `C/C(=C\C(=O)N[C@H](C(=O)N1CCCC1/C=C/CCc1ccccc1)C(C)(C)C)c1ccc(OP(=O)(O)O)cc1` (stereo partly drawn) [compound 25] has an IC50 (STAT6 (SH2 domain)) of 500 nM.
In the case of `C/C(=C\C(=O)N[C@H](C(=O)N1CCC[C@H]1C(=O)N(C)C1CCCCC1)C(C)(C)C)c1ccc(C(F)(F)P(=O)(OCOC(=O)C(C)(C)C)OCOC(=O)C(C)(C)C)cc1` [compound 32], the “cell viability (in words)” value (Beas-2B cells) is reported as “nearly identical to that of 29”, the “inhibition of IL-2 mediated STAT5 phosphorylation” value [4] is reported as “robust inhibition” and the “pSTAT6 inhibition potency (in words)” value [5] is reported as “high potency”.
With `CN(C(=O)[C@@H]1CCCN1C(=O)[C@@H](NC(=O)/C=C/c1ccc(C(F)(F)P(=O)(OCOC(=O)C(C)(C)C)OCOC(=O)C(C)(C)C)cc1)C(C)(C)C)c1ccccc1` [compound 29] the “effect on cell viability at concentrations ≤1 µM” value (Beas-2B cells) was “did not affect viability”, the “inhibition of pAkt at 5 µM” value (pAkt in MDA-MB-468 cells) was “mild inhibition” and the “inhibition of IL-2 mediated STAT5 phosphorylation” value [4] was “robust inhibition”. The “concentration giving nearly complete inhibition of pSTAT6” value ([5]; prodrug 2 h, IL-4 1 h) was 100 nM and the “concentration giving significant inhibition of pSTAT6” value ([5]; prodrug 2 h, IL-4 1 h) was 50 nM.
`CC[C@H](C)[C@H](NC(=O)[C@H](CC(C)C)NC(=O)[C@H](CC(=O)O)NC(=O)[C@H](CCC(N)=O)NC(=O)[C@H](Cc1ccccc1)NC(=O)[C@@H]1CCCN1C(=O)[C@H](CCCCN)NC(=O)[C@H](Cc1ccc(OP(=O)(O)O)cc1)NC(C)=O)C(N)=O` [compound 1, Ac-pTyr-Lys-Pro-Phe-Gln-Asp-Leu-Ile-NH2] (HELM PEPTIDE1{[ac].[O=C([C@H](Cc1ccc(OP(=O)(O)O)cc1)N[*:1])[*:2]].K.P.F.Q.D.L.I.[am]}$$$$V2.0) gave an IC50 (STAT6 (SH2 domain)) of 2000 nM.
With `CC(C)(C)[C@H](NC(=O)/C=C/c1ccc(OP(=O)(O)O)cc1)C(=O)N1CCC[C@H]1C(=O)N(c1ccccc1)c1ccc(I)cc1` [18a] the IC50 (STAT6 (SH2 domain)) was 40 nM.
For `C/C(=C\C(=O)N[C@H](C(=O)N1CCC[C@H]1C(=O)N(C)c1ccccc1)C(C)(C)C)c1ccc(C(F)(F)P(=O)(OCOC(=O)C(C)(C)C)OCOC(=O)C(C)(C)C)cc1` [compound 31], the “cell viability (in words)” value (Beas-2B cells) was “nearly identical to that of 29”, the “inhibition of pAkt at 5 µM” value (pAkt in MDA-MB-468 cells) was “mild inhibition” and the “inhibition of IL-2 mediated STAT5 phosphorylation” value [4] was “robust inhibition”. For the same compound, the “pSTAT6 inhibition potency (in words)” value [5] was “retains potency” and the “inhibition of CCL26 mRNA expression at 100 nM” value [2] was greater than 50%.
